# Data taken from ChEMBL document CHEMBL1155327, “2,4-Diamino-quinazolines as inhibitors of beta-catenin/Tcf-4 pathway: Potential treatment for colorectal cancer” (Bioorg Med Chem Lett, 2009).
# pIC50: −log10 of the molar value.
# Test system: not listed separately
# Assay: Cytotoxicity against human SV5A8 cells
# Assay type: functional, cell-based
# Conditions: not given
# Procedure, shortened: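 Reporter cell lines 22C11 and 33.13 with control line 5A8; IC50 from means of at least two experiments; toxicity flagged as the minimal dose where cell killing appeared by Renilla luciferase signal.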
row,Structure (SMILES),pIC50
1,CCCCN1CCC(C(=O)Nc2ccc(CNc3nc(N(C)C)nc4cc(C)ccc34)cc2)CC1,< 4.98
2,Cc1ccc2c(NCc3ccc(NC(=O)C4CCN(Cc5ccc(F)cc5Cl)CC4)cc3)nc(N(C)C)nc2c1,< 5.23
3,Cc1ccc2c(NCc3ccc(NC(=O)C4CCN(Cc5ccccc5)CC4)cc3)nc(N(C)C)nc2c1,< 5.15
4,Cc1ccc(CN2CCC(C(=O)Nc3ccc(CNc4nc(N(C)C)nc5cc(C)ccc45)cc3)CC2)cc1,< 5.38
5,Cc1ccc2c(NCc3ccc(NC(=O)C4CCN(Cc5ccccc5)CC4)cc3)nc(N3CCN(C)CC3)nc2c1,< 4.75
6,Cc1ccc2c(NCc3ccc(NC(=O)C4CCN(Cc5ccccc5)CC4)cc3)nc(N3CCN[C@@H](C)C3)nc2c1,< 5.05
7,CCN1CCN(c2nc(NCc3ccc(NC(=O)C4CCN(Cc5ccccc5)CC4)cc3)c3ccc(C)cc3n2)CC1,< 4.89
8,Cc1ccc2c(NCc3ccc(NC(=O)C4CCN(Cc5ccccc5)CC4)cc3)nc(N3CCCCCC3)nc2c1,< 5.16
9,Cc1ccc2c(NCc3ccc(NC(=O)C4CCN(Cc5ccccc5)CC4)cc3)nc(N(C)CCCN(C)C)nc2c1,< 5.06
10,Cc1ccc2c(NCc3ccc(NC(=O)C4CCN(Cc5ccccc5)CC4)cc3)nc(N3CCNC(CCO)C3)nc2c1 (stereo unspecified),< 5.07
11,Cc1ccc2c(NCc3ccc(NC(=O)C4CCN(Cc5ccccc5)CC4)cc3)nc(N(C)CCN(C)C)nc2c1,< 5.05
12,Cc1ccc2c(NCc3ccc(NC(=O)C4CCN(C(=O)OC(C)(C)C)CC4)cc3)nc(N(C)C)nc2c1,< 5.32
13,Cc1ccc2c(NCc3ccc(NC(=O)C4CCN(Cc5ccccc5F)CC4)cc3)nc(N(C)C)nc2c1,< 5.18
14,Cc1ccc2c(NCc3ccc(NC(=O)C4CCN(Cc5ccco5)CC4)cc3)nc(N(C)C)nc2c1,< 4.70

# Test system: not listed separately
# Assay: Oral bioavailability in mouse at 25 mg/kg
# Assay type: ADME, organism-based
# Conditions: in vivo
# Procedure, shortened: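 Female nude mice dosed orally at 25 mg/kg; oral bioavailability (%) determined from pharmacokinetic study.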
row,Structure (SMILES),bioavailability [%]
1,Cc1ccc2c(NCc3ccc(NC(=O)C4CCN(Cc5ccccc5)CC4)cc3)nc(N(C)C)nc2c1,41

# Test system: not listed separately
# Assay: Plasma concentration in mouse at 200 mg/kg, po after 8 hrs
# Assay type: ADME, organism-based
# Set-up: dose 200 mg/kg, route oral
# Conditions: not given
# Procedure, shortened: (§1)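 Tumour-bearing nude mice (n = 4) given one oral dose (50 or 200 mg/kg); plasma and tumour drug concentrations (ng/mL) measured 8 h after dosing; tumour/plasma ratio calculated from these.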
row,Structure (SMILES),concentration at 8 h [ng/mL]
1,Cc1ccc2c(NCc3ccc(NC(=O)C4CCN(Cc5ccccc5)CC4)cc3)nc(N(C)C)nc2c1,2970

# Test system: not listed separately
# Assay: Drug level in tumor of nude mouse bearing HT29 or HCT116 tumor at 200 mg/kg, po after 8 hrs
# Assay type: ADME, organism-based, Neoplasm
# Set-up: dose 200 mg/kg, route oral
# Conditions: read-out: Ct
# Procedure, shortened: as §1
row,Structure (SMILES),concentration at 8 h [ng/mL]
1,Cc1ccc2c(NCc3ccc(NC(=O)C4CCN(Cc5ccccc5)CC4)cc3)nc(N(C)C)nc2c1,90700

# Test system: HT-29
# Assay: Antitumor activity against human HT-29 cells xenografted in nude mouse assessed as tumor growth inhibition at 200 mg/kg, po after 17 days
# Assay type: functional
# Conditions: HT-29, 408 h, read-out: TGI
# Procedure, shortened: (§2)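 Nude mice carrying subcutaneous HT29 or HCT116 tumours; oral dosing at 25, 50, 100 or 200 mg/kg once daily for 17 days; tumour volume measured; growth inhibition assessed at end of treatment.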
row,Structure (SMILES),inhibition in vivo at 200 mg/kg [%]
1,Cc1ccc2c(NCc3ccc(NC(=O)C4CCN(Cc5ccccc5)CC4)cc3)nc(N(C)C)nc2c1,20

# Test system: not listed separately
# Assay: Ratio of Drug level in tumor to mouse plasma at 200 mg/kg, po
# Conditions: not given
# Procedure, shortened: as §1
row,Structure (SMILES),Ratio
1,Cc1ccc2c(NCc3ccc(NC(=O)C4CCN(Cc5ccccc5)CC4)cc3)nc(N(C)C)nc2c1,40

# Test system: not listed separately
# Assay: Aqueous solubility at pH 7.4
# Assay type: physicochemical
# Conditions: not given
# Procedure, shortened: (§3)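 Water solubility measured in µg/mL at pH 7.4 and at pH 3.0.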
row,Structure (SMILES),solubility [µg/mL]
1,Cc1ccc2c(NCc3ccc(NC(=O)C4CCN(Cc5ccccc5)CC4)cc3)nc(N(C)C)nc2c1,43

# Test system: not listed separately
# Assay: Aqueous solubility at pH 3
# Assay type: physicochemical
# Conditions: not given
# Procedure, shortened: as §3
row,Structure (SMILES),solubility [µg/mL]
1,Cc1ccc2c(NCc3ccc(NC(=O)C4CCN(Cc5ccccc5)CC4)cc3)nc(N(C)C)nc2c1,> 100

# Test system: HCT-116
# Assay: Antitumor activity against human HCT116 cells xenografted in nude mouse assessed as tumor growth inhibition at 200 mg/kg, po after 17 days
# Assay type: functional
# Conditions: HCT-116, 408 h, read-out: TGI
# Procedure, shortened: as §2
row,Structure (SMILES),inhibition in vivo at 200 mg/kg [%]
1,Cc1ccc2c(NCc3ccc(NC(=O)C4CCN(Cc5ccccc5)CC4)cc3)nc(N(C)C)nc2c1,20

# Molecular target: Catenin beta-1 (Homo sapiens) (UniProt P35222)
# Assay: Inhibition of Beta-catenin/Tcf-4 pathway in human Tcf22C11 cell assessed as inhibition of reporter activity by cell-based reporter assay
# Conditions: not given
row,Structure (SMILES),pIC50
1,CCCCN1CCC(C(=O)Nc2ccc(CNc3nc(N(C)C)nc4cc(C)ccc34)cc2)CC1,5.83
2,Cc1ccc2c(NCc3ccc(NC(=O)C4CCN(Cc5ccc(F)cc5Cl)CC4)cc3)nc(N(C)C)nc2c1,6.28
3,Cc1ccc2c(NCc3ccc(NC(=O)C4CCN(Cc5ccccc5)CC4)cc3)nc(N(C)C)nc2c1,6.13
4,Cc1ccc(CN2CCC(C(=O)Nc3ccc(CNc4nc(N(C)C)nc5cc(C)ccc45)cc3)CC2)cc1,6.33
5,Cc1ccc2c(NCc3ccc(NC(=O)C4CCN(Cc5ccccc5)CC4)cc3)nc(N3CCN(C)CC3)nc2c1,5.80
6,Cc1ccc2c(NCc3ccc(NC(=O)C4CCN(Cc5ccccc5)CC4)cc3)nc(N3CCN[C@@H](C)C3)nc2c1,5.72
7,CCN1CCN(c2nc(NCc3ccc(NC(=O)C4CCN(Cc5ccccc5)CC4)cc3)c3ccc(C)cc3n2)CC1,5.90
8,CNc1nc(NCc2ccc(-c3ccccc3C(=O)OC)cc2)c2ccccc2n1,6.22
9,Cc1ccc2c(NCc3ccc(NC(=O)C4CCN(Cc5ccccc5)CC4)cc3)nc(N3CCCCCC3)nc2c1,5.98
10,Cc1ccc2c(NCc3ccc(NC(=O)C4CCN(Cc5ccccc5)CC4)cc3)nc(N(C)CCCN(C)C)nc2c1,5.85
11,Cc1ccc2c(NCc3ccc(NC(=O)C4CCN(Cc5ccccc5)CC4)cc3)nc(N3CCNC(CCO)C3)nc2c1 (stereo unspecified),5.64
12,Cc1ccc2c(NCc3ccc(NC(=O)C4CCN(Cc5ccccc5)CC4)cc3)nc(N(C)CCN(C)C)nc2c1,5.65
13,Cc1ccc2c(NCc3ccc(NC(=O)C4CCN(C(=O)OC(C)(C)C)CC4)cc3)nc(N(C)C)nc2c1,6.12
14,Cc1ccc2c(NCc3ccc(NC(=O)C4CCN(Cc5ccccc5F)CC4)cc3)nc(N(C)C)nc2c1,6.28
15,Cc1ccc2c(NCc3ccc(NC(=O)C4CCN(Cc5ccco5)CC4)cc3)nc(N(C)C)nc2c1,5.74

# Molecular target: Catenin beta-1 (Homo sapiens) (UniProt P35222)
# Assay: Inhibition of Beta-catenin/Tcf-4 pathway in human Tcf 33.13 cell assessed as inhibition of reporter activity by cell-based reporter assay
# Conditions: not given
row,Structure (SMILES),pIC50
1,CCCCN1CCC(C(=O)Nc2ccc(CNc3nc(N(C)C)nc4cc(C)ccc34)cc2)CC1,5.93
2,Cc1ccc2c(NCc3ccc(NC(=O)C4CCN(Cc5ccc(F)cc5Cl)CC4)cc3)nc(N(C)C)nc2c1,6.68
3,Cc1ccc2c(NCc3ccc(NC(=O)C4CCN(Cc5ccccc5)CC4)cc3)nc(N(C)C)nc2c1,6.12
4,Cc1ccc(CN2CCC(C(=O)Nc3ccc(CNc4nc(N(C)C)nc5cc(C)ccc45)cc3)CC2)cc1,6.30
5,Cc1ccc2c(NCc3ccc(NC(=O)C4CCN(Cc5ccccc5)CC4)cc3)nc(N3CCN(C)CC3)nc2c1,5.88
6,Cc1ccc2c(NCc3ccc(NC(=O)C4CCN(Cc5ccccc5)CC4)cc3)nc(N3CCN[C@@H](C)C3)nc2c1,5.84
7,CCN1CCN(c2nc(NCc3ccc(NC(=O)C4CCN(Cc5ccccc5)CC4)cc3)c3ccc(C)cc3n2)CC1,5.95
8,Cc1ccc2c(NCc3ccc(NC(=O)C4CCN(Cc5ccccc5)CC4)cc3)nc(N3CCCCCC3)nc2c1,6.02
9,Cc1ccc2c(NCc3ccc(NC(=O)C4CCN(Cc5ccccc5)CC4)cc3)nc(N(C)CCCN(C)C)nc2c1,5.88
10,Cc1ccc2c(NCc3ccc(NC(=O)C4CCN(Cc5ccccc5)CC4)cc3)nc(N3CCNC(CCO)C3)nc2c1 (stereo unspecified),5.67
11,Cc1ccc2c(NCc3ccc(NC(=O)C4CCN(Cc5ccccc5)CC4)cc3)nc(N(C)CCN(C)C)nc2c1,5.84
12,Cc1ccc2c(NCc3ccc(NC(=O)C4CCN(C(=O)OC(C)(C)C)CC4)cc3)nc(N(C)C)nc2c1,6.07
13,Cc1ccc2c(NCc3ccc(NC(=O)C4CCN(Cc5ccccc5F)CC4)cc3)nc(N(C)C)nc2c1,6.49
14,Cc1ccc2c(NCc3ccc(NC(=O)C4CCN(Cc5ccco5)CC4)cc3)nc(N(C)C)nc2c1,5.71
